Results published in publication PMC3779694 (Hepatology (Baltimore, Md.), 2011).
“Also recorded” adds a separate entry of the source.

Experiments:
adults with NASH = assay: Adverse events, phase 2 trial; format: in vivo, human; details: for Back pain / Constipation / Diarrhea / Dizziness / Dry mouth / Dyspepsia / Fatigue / Gastroesophageal reflux disease / Headache / Nasopharyngitis / Nausea / No. of subjects with at least one AE / Pain in extremity / Somnolence / Total no. of events (AEs) / Abdominal pain / Abdominal pain upper / Arthralgia / Asthenia: during treatment
[1] = Steady-state plasma pharmacokinetics of GS-9450; format: in vivo, human
In short: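 Plasma was assayed with a validated bioanalytical method. Steady-state Cmax, Tmax, T1/2 and AUCtau came from weeks 2–4 profiles by noncompartmental analysis. Trough samples were taken at weeks 1–4 and follow-up week 1. Dose proportionality of AUCtau and Cmax was tested by a power model across all fasted doses.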

## CC(C)[C@@]1(C(=O)N[C@H]2CC(=O)O[C@]2(O)CF)CC(c2nccc3ccccc23)=NO1 [GS-9450]
Adults with NASH; 1 mg (n = 26)
  Back pain: 1 (4) n (%)
  Constipation: 2 (8) n (%)
  Diarrhea: 2 (8) n (%)
  Dizziness: 2 (8) n (%)
  Dry mouth: 1 (4) n (%)
  Dyspepsia: 2 (8) n (%)
  Fatigue: 6 (23) n (%)
  Gastroesophageal reflux disease: 0 n (%)
  Headache: 4 (15) n (%)
  Nasopharyngitis: 2 (8) n (%)
  Nausea: 3 (12) n (%)
  No. of subjects with at least one AE: 20 (77) n (%)
  Pain in extremity: 1 (4) n (%)
  Somnolence: 1 (4) n (%)
  Total no. of events (AEs): 62
Adults with NASH; 5 mg
  frequency of treatment-emergent AEs during the 4-week on-treatment period: 85%
Adults with NASH; 5 mg (n = 26)
  Abdominal pain: 2 (8) n (%)
  Abdominal pain upper: 1 (4) n (%)
  Arthralgia: 3 (12) n (%)
  Asthenia: 1 (4) n (%)
  Back pain: 2 (8) n (%)
  Constipation: 0 n (%)
  Diarrhea: 6 (23) n (%)
  Dizziness: 0 n (%)
  Dry mouth: 0 n (%)
  Dyspepsia: 2 (8) n (%)
  Fatigue: 5 (19) n (%)
  Gastroesophageal reflux disease: 0 n (%)
  Headache: 7 (27) n (%)
  Nasopharyngitis: 0 n (%)
  Nausea: 1 (4) n (%)
  No. of subjects with at least one AE: 22 (85) n (%)
  Pain in extremity: 0 n (%)
  Somnolence: 2 (8) n (%)
  Total no. of events (AEs): 64
Adults with NASH; 10 mg
  frequency of treatment-emergent AEs during the 4-week on-treatment period: 75%
Adults with NASH; 10 mg (n = 24)
  Abdominal pain: 1 (4) n (%)
  Abdominal pain upper: 4 (17) n (%)
  Arthralgia: 1 (4) n (%)
  Asthenia: 1 (4) n (%)
  Back pain: 0 n (%)
  Constipation: 0 n (%)
  Diarrhea: 6 (25) n (%)
  Dizziness: 0 n (%)
  Dry mouth: 2 (8) n (%)
  Dyspepsia: 1 (4) n (%)
  Fatigue: 2 (8) n (%)
  Gastroesophageal reflux disease: 0 n (%)
  Headache: 4 (17) n (%)
  Nasopharyngitis: 0 n (%)
  Nausea: 3 (13) n (%)
  No. of subjects with at least one AE: 18 (75) n (%)
  Pain in extremity: 1 (4) n (%)
  Somnolence: 0 n (%)
  Total no. of events (AEs): 67
Adults with NASH; 40 mg
  frequency of treatment-emergent AEs during the 4-week on-treatment period: 80%
Adults with NASH; 40 mg (n = 25)
  Abdominal pain: 1 (4) n (%)
  Abdominal pain upper: 1 (4) n (%)
  Arthralgia: 3 (12) n (%)
  Asthenia: 0 n (%)
  Back pain: 1 (4) n (%)
  Constipation: 2 (8) n (%)
  Diarrhea: 5 (20) n (%)
  Dizziness: 2 (8) n (%)
  Dry mouth: 1 (4) n (%)
  Dyspepsia: 1 (4) n (%)
  Fatigue: 2 (8) n (%)
  Gastroesophageal reflux disease: 3 (12) n (%)
  Headache: 4 (16) n (%)
  Nasopharyngitis: 2 (8) n (%)
  Nausea: 3 (12) n (%)
  No. of subjects with at least one AE: 20 (80) n (%)
  Pain in extremity: 2 (8) n (%)
  Somnolence: 0 n (%)
  Total no. of events (AEs): 60
Adults with NASH; 40 mg, moderate facial flushing from day 1
  subjects who left the study because of a treatment-related AE: One subject
Adults with NASH; 4 weeks, 1-40 mg
  overall safety and tolerability: safe and well tolerated
Adults with NASH; all GS-9450 doses, 4 weeks
  serious adverse events during the on-treatment period: No serious adverse events; also recorded: no serious AEs (SAEs)
Adults with NASH; all groups
  deaths during the study: no deaths
[1]; daily dosing, all dose groups
  time by which steady state had been reached: 2–4 weeks
[1]; fasting conditions, steady state, plasma
  median Tmax: 2 to 3 h
[1]; from 1 to 40 mg
  Cmax dose proportionality: dose-proportional
